Screening results: PubChem, Broad Institute
DENV2 CPE = inhibitors of DENV2 cytopathic effect; DENV2-infected cells, cytopathic effect rescue, plate reader; CPE inhibition, % at 9.99 µM; 350,000 compounds, 1.7% hits; in the data active = CPE inhibition above about 20%, passing the limit was not always enough; tested in BHK-21 cells;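 note: 0% = median of neutral control wells and 100% = median of positive control wells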
miR-122 sensor = blocks miR-122 activity in Huh7 sensor cells | Huh7 miR-122 Renilla luciferase sensor, 48 h; neutral wells = 0, positive control = 100 | activation (reporter increase), % at 12.5 µM | 340,000 compounds, 0.3% hits | AID 602342;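 active = mean replicate activation score at least 90 and every replicate individually at or above 90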;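 note: higher luciferase means less miR-122 activity so hits act as miR-122 inhibitors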
Cneo AK release = causes C. neoformans cell lysis; AID 651654; lysis activity, % at 15 µM; 360,000 compounds, 0.2% hits; adenylate kinase release luminescence, 4 h; normalised: neutral wells 0, clomiphene wells 100;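 active = mean lysis activity across replicates of at least 80%, whatever share of replicates individually reach that level; inactive = mean lysis activity below 80%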
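Test system: log-phase Cryptococcus neoformans yeast cells; Quantity: yeast cell density of 5 × 10^6 cells/mL; Buffer or medium: YPD; Doses: single compound concentration per well; Timing: 4 h at 37 °C static, read 1 h later; Measured by: AK luminescence; Read-out basis: lysis from increased AK signal; Control set: Clomiphene as positive control.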
rRNA inh HTS = inhibits bacterial ribosomal RNA function over humanized ribosomes. E. coli WT GFP vs humanized-ribosome RFP mutants, fluorescence, 24 h; active compounds read low; DMSO median 0, no signal -100. GFP signal change (wild-type ribosome), % (no concentration beside the values). 350,000 compounds, 1.6% hits. AID 720706;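 active = significant combined selectivity score with lowered wild-type GFP, culture density cut under 30%, mutant RFP and density less affected; inactive = any of these conditions unmet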
E-selectin induc = E-selectin induction on HUVECs | P16581 | HUVEC E-selectin immunofluorescence imaging; normalized: neutral wells 0, TNF-alpha wells 100 | activation, % at 7.58 µM | 260,000 compounds, 0.37% hits | AID 686992;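 active = mean E-selectin-positive cell signal at least 10% of the positive control, reached in at least 60% of replicates, without over 20% cell loss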
Target sequence (P16581 whole entry, looked up): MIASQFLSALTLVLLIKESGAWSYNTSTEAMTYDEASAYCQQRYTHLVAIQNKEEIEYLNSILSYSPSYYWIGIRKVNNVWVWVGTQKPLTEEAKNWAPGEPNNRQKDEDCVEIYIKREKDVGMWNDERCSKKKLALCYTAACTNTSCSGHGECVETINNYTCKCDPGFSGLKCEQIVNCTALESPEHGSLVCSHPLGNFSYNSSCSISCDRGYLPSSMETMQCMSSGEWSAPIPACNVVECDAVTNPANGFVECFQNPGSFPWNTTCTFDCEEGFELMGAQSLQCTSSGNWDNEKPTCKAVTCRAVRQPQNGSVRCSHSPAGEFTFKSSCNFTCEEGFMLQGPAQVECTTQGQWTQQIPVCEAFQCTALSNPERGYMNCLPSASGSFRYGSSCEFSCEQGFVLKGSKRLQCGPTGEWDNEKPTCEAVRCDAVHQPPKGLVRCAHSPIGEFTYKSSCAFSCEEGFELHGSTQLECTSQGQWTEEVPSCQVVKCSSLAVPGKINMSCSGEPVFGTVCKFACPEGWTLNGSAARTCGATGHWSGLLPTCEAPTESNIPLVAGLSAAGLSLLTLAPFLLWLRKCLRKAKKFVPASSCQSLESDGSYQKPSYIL
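assay system = HUVEC, human umbilical vein endothelial cells | input = 3,000 HUVEC seeded per well | medium = EGM-2 growth medium on 0.1% gelatin-coated wells | dosing = one compound dose added by pin transfer | signal = immunofluorescence imaging | read-out basis = % PE-positive cells | control set = TNF-alpha, DMSO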
* = called active by the depositor; [ ] = another dose, or the depositor's remark. An excerpt weighted towards active compounds, which were near 3.1% of everything screened.

What do the screens show for `COc1ccc2c3c([nH]c2c1)[C@H](CO)N(C(=O)CN(C)C)CC31CN(CC2CCOCC2)C1`?
DENV2 CPE: 3; rRNA inh HTS: 6; E-selectin induc: 0

How did OCC1OCOC2C(CO)OCOC12 (stereo not drawn) do in these assays?
DENV2 CPE: 123*; miR-122 sensor: -1; Cneo AK release: -4; rRNA inh HTS: 2

Results for CCCC#Cc1cnc2c(c1)C(=O)N([C@H](C)CO)C[C@@H](C)[C@H](CN(C)C(=O)Nc1ccccc1OC)O2 ?
DENV2 CPE: -4; miR-122 sensor: 0[16.7 µM]; Cneo AK release: 1; rRNA inh HTS: 0; E-selectin induc: 0

Results for Cc1ccc(-c2nn3c(C)nnc3c3ccccc23)cc1S(=O)(=O)NCCN1CCOCC1 ?
miR-122 sensor: 198*; Cneo AK release: 4

Results for CCOC(=O)c1cnc2c(cnn2C)c1NCc1ccc(OC)cc1 ?
miR-122 sensor: 8; Cneo AK release: -15; rRNA inh HTS: -19*; E-selectin induc: 1

Results for Cc1nn(C)c(C)c1S(=O)(=O)NCc1cccs1 ?
miR-122 sensor: 109*; Cneo AK release: 0

Results for C[C@H](CO)N1C[C@H](C)[C@H](CN(C)Cc2ccncc2)Oc2ncc(/C=C/c3ccccc3)cc2C1=O ?
DENV2 CPE: 23*; miR-122 sensor: -5[16.7 µM]; Cneo AK release: -1; rRNA inh HTS: -8; E-selectin induc: 0

How did Cc1cc(NC(=O)CSc2nc3c(sc4ccccc43)c(=O)n2CCc2ccccc2)n[nH]1 do in these assays?
miR-122 sensor: 21; Cneo AK release: -2

What do the screens show for `COc1ccc2c(=O)c(C(=O)NCc3ccccc3)c[nH]c2c1`?
DENV2 CPE: -2; miR-122 sensor: -2; Cneo AK release: -2; rRNA inh HTS: -2; E-selectin induc: 1

How did CC1CN(C2=CC(=O)CCC2)CC(C)O1 (stereo not drawn) do in these assays?
DENV2 CPE: 21*; rRNA inh HTS: 22; E-selectin induc: 0

How did O=C(C[C@@H]1CC[C@@H]2[C@H](COC[C@H](O)CN2C(=O)c2ccc3c(c2)OCO3)O1)NCCN1CCCC1 do in these assays?
DENV2 CPE: 31*; rRNA inh HTS: 3; E-selectin induc: 0

How did COC(=O)C[C@@H]1C[C@H]2c3cc(NC(=O)c4cccnc4)ccc3O[C@H]2[C@@H](CO)O1 do in these assays?
DENV2 CPE: -1; miR-122 sensor: -1[16.7 µM]; Cneo AK release: -7; rRNA inh HTS: -5; E-selectin induc: 0

How did Cc1ccc(NC(=O)Nc2ccon2)cc1Cl do in these assays?
DENV2 CPE: -2; Cneo AK release: -12; rRNA inh HTS: -34*; E-selectin induc: 0

What do the screens show for `COc1ccc(S(=O)(=O)Nc2ccc3c(c2)C(=O)N([C@H](C)CO)C[C@@H](C)[C@H](CN(C)S(=O)(=O)c2c(C)noc2C)OCCCC[C@@H](C)O3)cc1`?
DENV2 CPE: -11; miR-122 sensor: -11[16.7 µM]; Cneo AK release: 3; rRNA inh HTS: 0

Results for CCN(Cc1ccccc1)c1ccc(/C=N/NS(=O)(=O)c2ccc(C)c([N+](=O)[O-])c2)cc1 ?
DENV2 CPE: 8; rRNA inh HTS: -34*; E-selectin induc: 0

Results for COc1ccc2c3c([nH]c2c1)[C@H](CO)N(C(=O)Nc1ccc(F)cc1)CC31CCN(S(=O)(=O)c2ccc(C)cc2)CC1 ?
DENV2 CPE: inconclusive; rRNA inh HTS: -3; E-selectin induc: -1

How did CC(C)C[C@@H](CN1CCC[C@@H]1CN1C(=S)NC[C@@H]1Cc1ccc(O)cc1)N1C[C@H](Cc2ccc(O)cc2)N(CC2CCCCC2)C1=S do in these assays?
DENV2 CPE: 28*; miR-122 sensor: -4; Cneo AK release: 4

Results for C[C@H](CO)N1C[C@H](C)[C@@H](CN(C)C(=O)Nc2cccc(F)c2)Oc2ncc(C#CCN(C)C)cc2C1=O ?
DENV2 CPE: 1; miR-122 sensor: -10[16.7 µM]; Cneo AK release: 0; rRNA inh HTS: 3; E-selectin induc: 0

Results for CCCNC(=O)C[C@H]1C[C@H]2c3cc(N(C)C)ccc3O[C@H]2[C@@H](CO)O1 ?
DENV2 CPE: -7; rRNA inh HTS: 2; E-selectin induc: 0

What do the screens show for `C[C@@H]1CCCCO[C@H](CN(C)S(=O)(=O)c2ccccc2)[C@H](C)CN([C@@H](C)CO)C(=O)c2cc(NC(=O)c3ccncc3)ccc2O1`?
DENV2 CPE: -2; miR-122 sensor: 7[16.7 µM]; Cneo AK release: 1; rRNA inh HTS: -4

How did C[C@@H]1CN([C@H](C)CO)S(=O)(=O)c2ccc(-c3ccc(F)cc3)cc2O[C@H]1CN(C)C do in these assays?
DENV2 CPE: 14; miR-122 sensor: -10[16.7 µM]; Cneo AK release: 4; rRNA inh HTS: 1; E-selectin induc: 1

What do the screens show for `O=C(C[C@@H]1CC[C@H]2[C@@H](COC[C@@H](O)CN2Cc2cccc(C(F)(F)F)c2)O1)NCCc1ccccc1`?
DENV2 CPE: 26*; miR-122 sensor: 0[16.7 µM]; Cneo AK release: 0; rRNA inh HTS: -3; E-selectin induc: 0

What do the screens show for `CN1CCN(CC(O)Cn2c3ccccc3c3ccccc32)CC1` (stereo not drawn)?
DENV2 CPE: 1; miR-122 sensor: 5; Cneo AK release: 4; rRNA inh HTS: -9; E-selectin induc: 0

How did CCOC(=O)Cn1cc(/C=C(/C#N)C(=O)NC(C)C)c2ccccc21 do in these assays?
DENV2 CPE: 5; miR-122 sensor: 0; Cneo AK release: -5; rRNA inh HTS: -9; E-selectin induc: 83*

How did COCCNC(=O)C1(C)CCN(C(=O)c2ccc3sccc3c2)C1 (stereo not drawn) do in these assays?
DENV2 CPE: 54*; miR-122 sensor: -5; Cneo AK release: 0; rRNA inh HTS: 11; E-selectin induc: 0

Results for O=C(Nc1ccc2c(c1)OCO2)N[C@H]1CC[C@H](CCNC(=O)C2CC2)O[C@@H]1CO ?
DENV2 CPE: -13; miR-122 sensor: 2[16.7 µM]; Cneo AK release: 1; rRNA inh HTS: -3; E-selectin induc: 0

What do the screens show for `Cc1ccsc1C(=O)OCC(=O)N(Cc1ccccc1)C(C)C`?
DENV2 CPE: 0; miR-122 sensor: 6; Cneo AK release: 1; rRNA inh HTS: -30*; E-selectin induc: 0

Results for Cc1ccc(Cc2c(-c3ccc(C#N)cc3)nc3ccc(C)cn23)cc1 ?
DENV2 CPE: 4; rRNA inh HTS: -12; E-selectin induc: -2

What do the screens show for `Cc1[nH]c2ccccc2c1/C=N/NC(=S)NC(C)C`?
DENV2 CPE: -9; rRNA inh HTS: -47*; E-selectin induc: 19

Results for CC[C@]12c3[nH]c4cc(-c5ccco5)ccc4c3CCN1C(=O)[C@@H](CC(=O)NC(C)(C)C)C[C@@H]2C(=O)N1CCN(C(=O)C2CC2)CC1 ?
DENV2 CPE: 43*; miR-122 sensor: -5; Cneo AK release: 2; rRNA inh HTS: 2; E-selectin induc: 0

Results for N#Cc1cnn2c1nc(N1CCCCC1)c1ccccc12 ?
miR-122 sensor: 134*; Cneo AK release: 1

What do the screens show for `C[C@@H]1CN([C@H](C)CO)C(=O)c2cccc(NC(=O)NC3CCCCC3)c2O[C@@H]1CN(C)C(=O)Nc1cccc2ccccc12`?
DENV2 CPE: 1; miR-122 sensor: -6[16.7 µM]; Cneo AK release: -1; rRNA inh HTS: 1; E-selectin induc: 5
